Assays:
[1] = biological target: T1, Prostaglandin G/H synthase 1 (Ovis aries, UniProt P05979); assay: Inhibition of sheep COX1 by spectrophotometry
T1 sequence (P05979 whole entry): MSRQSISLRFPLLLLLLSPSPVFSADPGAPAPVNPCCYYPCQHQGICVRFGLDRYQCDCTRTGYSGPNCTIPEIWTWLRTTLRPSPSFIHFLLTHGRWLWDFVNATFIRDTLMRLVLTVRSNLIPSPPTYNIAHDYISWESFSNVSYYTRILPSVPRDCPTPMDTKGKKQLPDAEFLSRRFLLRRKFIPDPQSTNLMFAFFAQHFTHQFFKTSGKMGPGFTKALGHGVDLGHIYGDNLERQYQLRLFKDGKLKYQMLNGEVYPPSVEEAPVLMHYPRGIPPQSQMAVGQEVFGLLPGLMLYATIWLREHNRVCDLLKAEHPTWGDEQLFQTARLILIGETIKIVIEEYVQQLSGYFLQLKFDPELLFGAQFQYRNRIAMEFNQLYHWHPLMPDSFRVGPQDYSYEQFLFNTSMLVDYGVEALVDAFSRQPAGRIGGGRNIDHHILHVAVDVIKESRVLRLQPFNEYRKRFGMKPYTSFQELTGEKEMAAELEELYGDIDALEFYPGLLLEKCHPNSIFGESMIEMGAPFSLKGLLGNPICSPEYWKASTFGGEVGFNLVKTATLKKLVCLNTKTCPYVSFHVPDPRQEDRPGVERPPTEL

NCI-H460 = assay: Cytotoxicity against human NCI-H460 cells assessed as inhibition of cell viability at 10 uM by MTT assay; assay type: functional
Method in brief: (§1)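 Cells were grown in MEM with 10% FBS and antibiotics at 37 °C, 5% CO2, plated at 2.0 × 10^4 cells/well and grown for 72 h. Compound or 0.1% DMSO was added, then MTT (5 mg/mL) for 3 h at 37 °C, read at 570 nm (690 nm blank). […] Inhibition = (DMSO control − treated)/control; two experiments in duplicate.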

[2] = Cytotoxicity against human HDF cells assessed as inhibition of cell viability at 100 uM by MTT assay; assay type: cell-based; conditions: read-out: INH; method in brief: as §1
HT-29 = assay: Cytotoxicity against human HT-29 cells by MTT assay; assay type: functional, cell-based; method in brief: as §1
K562 = assay: Cytotoxicity against human K562 cells assessed as inhibition of cell viability at 10 uM by trypan blue dye exclusion
Rattus norvegicus [3] = assay: Antiinflammatory activity in Sprague-Dawley rat assessed as inhibition of carrageenan induced paw swelling at 70 mg/kg, po after 3 hrs
Rattus norvegicus [4] = assay: Antiinflammatory activity in Sprague-Dawley rat assessed as inhibition of carrageenan induced paw swelling at 70 mg/kg, po after 4 hrs

SMILES | IC50 [1] [µM] | inhibition at 10 µM (NCI-H460) [%] | cytotoxicity at 100 µM [2] [%] | IC50 (HT-29) [µM] | inhibition at 10 µM (K562) [%] | inhibition in vivo at 70 mg/kg (Rattus norvegicus [3]) [%] | inhibition in vivo at 70 mg/kg (Rattus norvegicus [4]) [%]
CS(=O)(=O)c1ccc(C(=O)c2ccoc2)cc1 | 150 | 6 | 36.2 | 104 | 8.3 | 27 | 22.2
CS(=O)(=O)c1ccc(C(=O)c2ccco2)cc1 | 15.1 | 3 | 30.7 | 383 | 8.3 | 45.5 | 37.8
CS(=O)(=O)c1ccc(C(=O)c2cccs2)cc1 | – | 3 | 25.7 | 122 | 1 | 59.7 | 56
CS(=O)(=O)c1ccc(C(=O)c2ccsc2)cc1 | 144 | 2 | 31.2 | 75.7 | 14.6 | – | –
CS(=O)(=O)c1ccc(C(=O)c2ccc(Br)cc2)cc1 | 150 | 12.7 | 29.4 | 100 | 6.2 | 22 | 8.1
CS(=O)(=O)c1ccc(C(=O)c2ccc(F)cc2)cc1 | 107 | – | – | – | – | – | –
CS(=O)(=O)c1ccc(-c2ccccn2)cc1 | 89.6 | – | – | – | – | 53.7 | 51.4
CS(=O)(=O)c1ccc(Nc2ccc(F)cc2)cc1 | 141 | 1.8 | 37.4 | 130 | 13.5 | 41.9 | 32.6
CS(=O)(=O)c1ccc(-n2cccc2)cc1 | 86 | 3 | 28.9 | 146 | 1 | – | –
CS(=O)(=O)c1ccc(-n2ccc3ccccc32)cc1 | 78.7 | 12.2 | 34.3 | 85 | 16.6 | 48.7 | 46
Cn1cc(C(=O)c2ccc(S(C)(=O)=O)cc2)c2ccccc21 | 76.4 | 7 | 30.8 | 70.4 | 2.1 | – | –
CS(=O)(=O)c1ccc(C(=O)c2cccn2-c2ccccc2F)cc1 | 183 | 13.3 | 45 | 34.1 | 2.1 | 13.7 | 4.4
CS(=O)(=O)c1ccc(C(=O)c2ccn(-c3ccccc3F)c2)cc1 | 34.6 | 54.8 | 13.4 | 96.1 | 12.5 | – | –
CS(=O)(=O)c1ccc(C(=O)c2c[nH]c3ccccc23)cc1 | 26.7 | – | – | – | – | – | –
CS(=O)(=O)c1ccc(C2Oc3ccccc3-n3cccc32)cc1 (configuration not stated) | 177 | 6.6 | 12.3 | 100 | 13.5 | – | –
CS(=O)(=O)c1ccc(N2CCN(c3ccc(F)cc3)CC2)cc1 | 80 | 3.1 | 36.1 | 65.8 | 17.7 | – | –
Cc1ccc(-c2cc(C(F)(F)F)nn2-c2ccc(S(N)(=O)=O)cc2)cc1 [CELECOXIB] | – | 9.75 | 92 | 45.5 | 38.8 | – | –
CC(C)Cc1ccc([C@H](C)C(=O)O)cc1 [DEXIBUPROFEN] | – | – | – | – | – | – | 23.9
CC(C)[C@H](CO)Nc1nc(Nc2cccc(Cl)c2)c2ncn(C(C)C)c2n1 [PURVALANOLA] | – | 3.98 | 88.6 | > 100 | 75.1 | – | –

From ChEMBL document CHEMBL1240529, “Synthesis, anti-inflammatory activity, and in vitro antitumor effect of a novel class of cyclooxygenase inhibitors: 4-(aryloyl)phenyl methyl sulfones” (J Med Chem, 2010)
